One may read the IC50 as the concentration that gives 50% inhibition. The EC50 is the midpoint of the concentration-response curve.

For experiment [1], the target named is T1, Isocitrate dehydrogenase [NADP] cytoplasmic (Homo sapiens, UniProt O75874, R132H). Put plainly: Inhibition of human C-terminal His8-tagged IDH1-R132H mutant expressed in Escherichia coli Rosetta assessed as inhibition of ketoreductase activity by measuring NADPH consumption preincubated for 60 mins followed by addition of alpha-KG as substrate measured after 50 mins in presence of NADPH and Mg2+ by resazurin based diaphorase-coupled fluorescence assay. The gist of the method:
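IDH1-R132H–Mg2+ ketoreductase assay reading NADPH consumption through a diaphorase-coupled fluorescence reaction. Buffer contained 0.01% Tween 20 against aggregation. Primary screen at 15 μM in duplicate, with positives set at ≥60% inhibition in both replicates. Retests were in 8-point dose.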
Background: The colour change of resazurin is a common sign of viable cells or microbes.
Target sequence in this assay (O75874 2-414 R132H limits assumed): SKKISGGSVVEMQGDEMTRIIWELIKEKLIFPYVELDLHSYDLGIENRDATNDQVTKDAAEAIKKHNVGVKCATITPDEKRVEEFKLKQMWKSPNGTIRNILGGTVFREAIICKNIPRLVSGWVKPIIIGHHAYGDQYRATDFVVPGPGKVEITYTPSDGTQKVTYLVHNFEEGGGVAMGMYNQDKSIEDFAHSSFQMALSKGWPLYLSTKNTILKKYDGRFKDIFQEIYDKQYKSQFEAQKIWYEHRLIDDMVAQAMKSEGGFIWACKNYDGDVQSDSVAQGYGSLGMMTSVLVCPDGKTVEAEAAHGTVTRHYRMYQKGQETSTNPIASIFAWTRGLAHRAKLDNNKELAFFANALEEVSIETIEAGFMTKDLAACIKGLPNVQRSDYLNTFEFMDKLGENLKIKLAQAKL

The subject of experiment [2] is Isocitrate dehydrogenase [NADP] cytoplasmic (Homo sapiens), O75874 [R132H]. Nature of the experiment: (§1) Inhibition of IDH1-R132H mutant (unknown origin) expressed in human HA1EM cells assessed as suppression of R-2HG secretion measured after 72 hrs by LC-MS/MS analysis. Format: cell-based. The method, boiled down: (§2)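 HA1E-M cells (HEK-293 derivative) engineered to overexpress IDH1-R132H and release R-2HG into growth media. Compound treatment for 72 h, then R-2HG in conditioned media measured by LC-MS. Values normalized to DMSO-treated controls; EC50 from three independent experiments, each run in triplicate.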

Experiment [3] deals with T1, Isocitrate dehydrogenase [NADP] cytoplasmic. The description is as §1. Format: cell-based. The method, boiled down:
as §2
Target sequence in this assay (O75874 whole entry R132H): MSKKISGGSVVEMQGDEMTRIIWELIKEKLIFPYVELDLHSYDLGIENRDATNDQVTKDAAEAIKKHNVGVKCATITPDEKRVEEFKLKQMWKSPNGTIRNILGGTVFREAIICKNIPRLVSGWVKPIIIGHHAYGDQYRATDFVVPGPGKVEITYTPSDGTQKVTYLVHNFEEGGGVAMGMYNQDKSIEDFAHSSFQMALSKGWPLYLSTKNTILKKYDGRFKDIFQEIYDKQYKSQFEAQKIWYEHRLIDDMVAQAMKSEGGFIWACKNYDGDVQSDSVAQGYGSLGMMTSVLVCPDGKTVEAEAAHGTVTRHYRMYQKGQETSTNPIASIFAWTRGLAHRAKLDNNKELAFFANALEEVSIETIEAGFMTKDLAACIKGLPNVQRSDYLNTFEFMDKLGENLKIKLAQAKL

For experiment [4], the system named is Isocitrate dehydrogenase [NADP] cytoplasmic (Homo sapiens), O75874 [R132H]. Nature of the experiment: Inhibition of human C-terminal His8-tagged IDH1-R132H mutant expressed in Escherichia coli Rosetta assessed as inhibition of ketoreductase activity by measuring NADPH consumption preincubated for 10 mins followed by addition of NADPH and alpha-KG as substrate by fluorescence method. The gist of the method:
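Purified IDH1-R132H incubated with α-KG and NADPH; direct kinetic read of falling NADPH fluorescence, run in dose. Enzyme concentration kept below that of the screening assays so inhibitor stays far above enzyme. IC50 values are geometric means of at least three independent experiments.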

Activity calls are given as the source filed them. The rule behind the calls is not given here.

Sequence of Isocitrate dehydrogenase [NADP] cytoplasmic (Homo sapiens), O75874 [R132H] (O75874 whole entry R132H): as above

Turning to `CCCNC(=O)N(C)C[C@@H]1Oc2cc(C#Cc3cccc(F)c3)ccc2S(=O)(=O)N([C@@H](C)CO)C[C@H]1C`, in experiment [1], the half-inhibitory concentration (IC50) was 550 nM.
The same measure, in the same setting: the same measure for `C[C@@H]1CN([C@@H](C)CO)S(=O)(=O)c2ccc(C#Cc3cncn3C)cc2O[C@H]1CN(C)C(=O)NC1CCCCC1`: 1600 nM; for `C[C@@H]1CN([C@@H](C)CO)S(=O)(=O)c2ccc(C#Cc3ccc(F)c(F)c3)cc2O[C@H]1CN(C)C(=O)NC1CCCCC1`: 28 nM; for `C[C@@H]1CN([C@@H](C)CO)S(=O)(=O)c2ccc(C#Cc3ccc(Cl)cc3)cc2O[C@H]1CN(C)C(=O)NC1CCCCC1`: 56 nM.
Same read-out and setting: the result for `C[C@@H]1CN([C@@H](C)CO)S(=O)(=O)c2ccc(C#Cc3cccnc3)cc2O[C@H]1CCC(=O)NC1CCCCC1` reads 9100 nM.
`Cc1ccccc1C(C(=O)NC1CCCCC1)N(C(=O)Cn1ccnc1C)c1cccc(F)c1` (stereo not given): in experiment [2], the inhibition result is “Dose-dependent effect”. Besides, the 50% effective concentration (EC50) in experiment [3] stood at 60 nM. Besides, in experiment [4], the inhibition entry was “Active”.
With `C[C@H](CO)N1C[C@H](C)[C@@H](CN(C)C(=O)NC2CCCCC2)Oc2cc(C#Cc3cccc(F)c3)ccc2S1(=O)=O`, the IC50 in experiment [1] came to 1700 nM.
In the case of `C[C@@H]1CN([C@@H](C)CO)S(=O)(=O)c2ccc(C#CC3CCCCC3)cc2O[C@H]1CN(C)C(=O)NC1CCCCC1`, the IC50 in experiment [1] was 90 nM.
As to `C[C@@H]1CN([C@@H](C)CO)S(=O)(=O)c2ccc(C#Cc3cccc(F)c3)cc2O[C@H]1CN(C)C(=O)CC1CCCCC1`, in experiment [1], the IC50 was 360 nM.
Still for that read-out and setting: the same measure for `C[C@@H]1CN([C@@H](C)CO)S(=O)(=O)c2ccc(C#Cc3ccccc3)cc2O[C@H]1CN(C)C(=O)NC1CCCCC1`: 75 nM.
The same measure, in the same setting: the result for `C[C@@H]1CN([C@@H](C)CO)S(=O)(=O)c2ccc(C#Cc3cccc(F)c3)cc2O[C@H]1CN(C)C(=O)NC1CC1` reads 1000 nM.
Same read-out and setting: the result for `CCNC(=O)N(C)C[C@@H]1Oc2cc(C#Cc3cccc(F)c3)ccc2S(=O)(=O)N([C@@H](C)CO)C[C@H]1C` reads 1400 nM; that for `C#Cc1ccc2c(c1)O[C@@H](CN(C)C(=O)NC1CCCCC1)[C@H](C)CN([C@@H](C)CO)S2(=O)=O`, 7700 nM; that for `C[C@@H]1CN([C@@H](C)CO)S(=O)(=O)c2ccc(C#Cc3cccc(F)c3)cc2O[C@H]1CN(C)C(=O)N(C)C1CCCCC1`, 5700 nM.
As to `C[C@H]1CN([C@@H](C)CO)S(=O)(=O)c2ccc(C#Cc3cccc(F)c3)cc2O[C@H]1CN(C)C(=O)NC1CCCCC1`, in experiment [1], the IC50 stood at 6300 nM.
On the same count and under the same terms, the result for `C[C@@H]1CN([C@@H](C)CO)S(=O)(=O)c2ccc(C#Cc3ccc(F)cc3)cc2O[C@H]1CN(C)C(=O)NC1CCCCC1` reads 37 nM; that for `C[C@@H]1CN([C@@H](C)CO)S(=O)(=O)c2ccc(C#Cc3cccc(F)c3)cc2O[C@H]1CN(C)C(=O)c1ccno1`, 19000 nM; that for `C[C@@H]1CN([C@@H](C)CO)S(=O)(=O)c2ccc(C#C[Si](C)(C)C)cc2O[C@H]1CN(C)C(=O)NC1CCCCC1`, 140 nM.

The values above are taken from ChEMBL document CHEMBL3862029, “Discovery of 8-Membered Ring Sulfonamides as Inhibitors of Oncogenic Mutant Isocitrate Dehydrogenase 1” (ACS Med Chem Lett, 2016).
